Source: PubChem BioAssay (The Scripps Research Institute Molecular Screening Center)
In the library only some 1.8% were active in any assay of this set; here they are far more common.
Tn6 DDE FP – disrupts Tn6 cyclic peptide binding to fibrin D-Dimer-E complex; inhibition, % at 8.3 µM; AID 720509; 0.21% of 370,000 active; Fibrin DD(E) TRITC-Tn6 fluorescence polarization displacement;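 active = inhibition above a per-campaign cutoff: mean of compounds within control limits plus 3 SD, cut at about 15% in these data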;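 also: 0% = median of all compound wells on the plate and 100% = blocking peptide control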
Target sequence (P02675 whole entry, looked up): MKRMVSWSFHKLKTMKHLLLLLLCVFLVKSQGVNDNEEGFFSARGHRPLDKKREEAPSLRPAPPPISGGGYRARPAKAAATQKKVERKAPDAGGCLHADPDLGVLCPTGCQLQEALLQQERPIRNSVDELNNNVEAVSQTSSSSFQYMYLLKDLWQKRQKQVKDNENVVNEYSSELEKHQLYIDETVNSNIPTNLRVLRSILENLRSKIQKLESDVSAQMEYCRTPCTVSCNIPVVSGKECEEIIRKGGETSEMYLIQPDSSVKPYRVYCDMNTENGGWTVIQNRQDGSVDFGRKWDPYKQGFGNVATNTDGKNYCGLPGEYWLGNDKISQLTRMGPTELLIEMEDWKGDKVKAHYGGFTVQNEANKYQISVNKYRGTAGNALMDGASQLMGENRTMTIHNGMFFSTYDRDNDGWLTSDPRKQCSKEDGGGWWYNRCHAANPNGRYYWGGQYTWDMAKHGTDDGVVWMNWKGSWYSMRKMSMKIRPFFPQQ
DDE Tn7 FP inh – inhibitors of Tn7 peptide binding to human fibrin DD(E); 0.13% of 370,000 active; FP displacement of FITC-Tn7 peptide from fibrin DD(E); 0% = median of compound wells per plate; inhibition, % at 8.3 µM;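 active = inhibition above the mean of compounds falling within the control limits plus 3 SD of them, cut at about 14% in these data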;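 also: 0% = plate median of compound wells and 100% = 10 µM Aha-Tn7 peptide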
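Assay system: human fibrin DD(E) protein / Input: 2 µM fibrin DD(E) / Benchmarks: high control of 10 µM Aha-Tn7 peptide / Measured by: fluorescence polarization of the labelled Tn7 tracer / Medium: Tris buffer with calcium and detergent, pH 7.8 / Timing: 10 min compound pre-incubation, 3 h probe incubation at room temperature / Repeats: one replicate per compound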
TCR-CD3 inh – human TCR-CD3 binding inhibition | 0.37% of 360,000 active | TAMRA-labeled TCR probe fluorescence, biochemical | inhibition, % at 9.4 µM | AID 651800;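 also: recombinant mutant TCR 2C K166C tagged with TAMRA read by polarization; 0% = receptor in buffer alone and 100% = receptor with positive control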
HTRA1 inh – inhibitors of human serine peptidase HTRA1; Q92743; recombinant HTRA1, FP-rhodamine activity-based probe, fluorescence polarization; inhibition, % at 5.96 µM; 0.5% of 340,000 active; in the data active = inhibition above about 36%;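 also: 0% = enzyme with DMSO and 100% = wells lacking enzyme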
SIAE inh – blocks human sialic acid acetylesterase. Q9HAT2. SIAE FP-Rh probe binding, fluorescence polarization. inhibition, % at 9.66 µM. 0.69% of 370,000 active. AID 1053197;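 active = inhibition above a cutoff: mean of compounds within the control limits plus 3 SD of those, cut at about 17% in these data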;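 also: 0% = plate median of compound wells and 100% = probe without SIAE protein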
ABHD4 inh – inhibitors of mouse ABHD4 | 0.54% of 370,000 active | Q8VD66 | inhibition, % at 8.92 µM | AID 720543 | purified mABHD4, FP-Rh probe fluorescence polarization;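 active = inhibition exceeding the mean over every tested compound plus 3 SD, cut at about 30% in these data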;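 also: 0% = plate median of compound wells and 100% = S159A mutant with DMSO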
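system = mouse ABHD4 enzyme, wild type | medium = HEPES pH 7.0, NaCl, Pluronic buffer | also added = FP-Rh probe | incubation = Enzyme–compound pre-incubation 45 min, then probe 60 min, both 25 °C | technique = fluorescence polarization, excitation 525 nm, emission 598 nm, BODIPY TMR filters | controls = S159A mutant high control, sample median low control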
BSA TAMRA ctr – interferes with TAMRA-BSA probe, flagging TCR-CD3 hits; 10% of 1,200 active; shares compounds with TCR-CD3 inh; TAMRA-labeled BSA probe fluorescence counterscreen; inhibition, % at 9.4 µM; in the data active = inhibition above about 23%;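 also: 0% = buffer low control and 100% = reference high control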
TCR-CD3 conf – confirmation of human TCR-CD3 interaction inhibitors; TAMRA-labeled TCR probe fluorescence binding assay; shares compounds with TCR-CD3 inh; inhibition, % at 9.4 µM; 48% of 1,200 active; AID 652036
* hit, by the source's call; x = no result given. Rule as the data show it, unless noted: active = inhibition above about 19%; inactive = the rest.

SMILES | Tn6 DDE FP | DDE Tn7 FP inh | TCR-CD3 inh | HTRA1 inh | SIAE inh | ABHD4 inh | BSA TAMRA ctr | TCR-CD3 conf
O=C(NC(=S)Nc1ccccc1O)c1ccccc1Cl | 7 | 1 | 23* | -17 | -8 | -16 | -5 | 16
COc1cccc(Nc2ccc(N3CCCCC3)cc2)c1OC | 2 | 4 | -10 | 17 | 8 | 21 | x | x
S=c1[nH]nc(-c2cc(-c3ccccn3)nc3ccccc23)o1 | 8 | -4 | 33* | 2 | -5 | 2 | -3 | 7
O=C1CNC(=S)N1CCOc1ccccc1 | 4 | 5 | -3 | 3 | 10 | -5 | x | x
COc1cccc2cc(C(=O)N3CCN(C(=O)c4ccco4)CC3)c(=O)oc12 | 9 | -4 | -1 | -3 | 1 | -1 | x | x
COc1cc(CN2CCN(C(=O)c3cccc4ccccc34)CC2)cc(OC)c1O | 1 | 7 | 4 | 5 | 15 | 6 | x | x
C=CCN(CC#CC(=C)C)Cc1ccccc1 | -4 | 1 | x | x | -3 | 1 | x | x
CC(C)CC(=O)Nc1nnc(S(=O)(=O)N2CCCCCC2)s1 | 0 | -4 | -2 | 7 | -1 | 2 | x | x
O=C(NNC(=S)NC(=O)c1cccc([N+](=O)[O-])c1)c1ccc(O)cc1 | 3 | -8 | 20* | 13 | -1 | 10 | -2 | 34*
O=C(CN[C@@H](Cc1c[nH]c2ccccc12)C(=O)NCCc1c[nH]c2ccccc12)NC1CCCCC1 | 5 | -1 | x | x | 7 | 9 | x | x
O=C1NC[C@H](Cc2ccc(O)cc2)N(CCc2cccc(F)c2)C1=O | 1 | -3 | 64* | x | 1 | 2 | 5 | 3
Cc1ccc(NC(=O)COC(=O)c2ccco2)cc1S(=O)(=O)N1CCCCC1 | 4 | -4 | 6 | -4 | 4 | 2 | x | x
COCCCn1c(=N)c(C(N)=S)cc2c(=O)n3cccc(C)c3nc21 | -1 | -3 | 28* | 27 | 4 | 1 | -4 | 12
CC(OC(=O)c1ccc(NC(=O)CC#N)cc1)C(=O)NC(=O)NC1CCCCC1 (stereo not drawn) | -5 | -2 | 20* | 10 | -35 | -58 | -1 | 1
CC(C)(C)C(=O)Nc1ccc(C(=O)N/N=C/c2ccccc2OC(=O)c2ccc(Cl)cc2)cc1 | -5 | -5 | 26* | -17 | -63 | -58 | 25* | 43*
COc1ccc(-c2cn3cc(C(=O)NN)ccc3n2)cc1 | -5 | 2 | 21* | 5 | -4 | 0 | 0 | -2
O=c1c(CO)cc(CO)cc(CO)c1O | 8 | 4 | 31* | 11 | 6 | 0 | -1 | 22*
CCOC(=O)C1=C(CC)Nc2ccccc2N=C1NC(=O)Nc1ccc(Cl)c(Cl)c1 | 11 | 6 | 79* | -93 | -101 | -100 | 20 | 54*
Cn1c(=O)c(-c2cc(=O)[nH][nH]2)c(O)c2ccccc21 | 0 | 3 | 19* | x | 5 | 13 | -9 | 17
COC(=O)c1c(C)[nH]c(O)c1C=Nc1ccc(C#N)cc1 | 4 | 2 | 41* | 1 | 9 | 9 | 2 | 6
O=C(NCC(=O)N(CC1CCCO1)C(C(=O)NC1CCCCC1)c1ccccc1)c1cccs1 (stereo not drawn) | -3 | 8 | 29* | -6 | 6 | -4 | 4 | 2
CCOC(=O)c1sc2nc(C)cc(C)c2c1N | 8 | -4 | 7 | -7 | -7 | -3 | x | x
COC(=O)C1CCN(C(=O)c2cc(-c3ccco3)nc3ccccc23)CC1 | 3 | 1 | 27* | 22 | 11 | 22 | 4 | 31*
COc1cccc(/C=N/N2CCN(c3ccc(Cl)cc3)CC2)c1OC | 2 | -4 | 1 | 0 | 9 | 1 | x | x
COc1ccc(C(=O)NCC(c2ccc3c(c2)OCO3)N2CCN(c3ccc(OC)cc3)CC2)cc1 (stereo not drawn) | 1 | 2 | 24* | -1 | 10 | 1 | 6 | 5
SMILES | Tn6 DDE FP | DDE Tn7 FP inh | TCR-CD3 inh | HTRA1 inh | SIAE inh | ABHD4 inh | BSA TAMRA ctr | TCR-CD3 conf
CCOc1cc(/C=N\NC(=O)c2ccc(NC(=O)C(C)(C)C)cc2)ccc1OC(=O)c1cccc(C)c1 | -3 | -7 | 62* | -63 | -32 | -31 | 36* | 82*
Oc1c(C=C2N=c3ccccc3=N2)sc(=S)n1-c1ccc2ccccc2c1 | 8 | 2 | 0 | -3 | 4 | 2 | x | x
Cc1cc(C)cc(NC(=O)C(OC(=O)c2ccc(NC(=O)CC#N)cc2)c2ccccc2)c1 (stereo not drawn) | -7 | -4 | 27* | -92 | -111 | -78 | -6 | 10
CC(=O)CC[C@H]1CC[C@]2(CCCN(C(=O)C(C)(C)C)C2)O1 | 0 | 0 | x | x | -1 | 8 | x | x
COc1ccccc1/C=C/C(=O)NCC(=O)N1CCC(N(C)C2CCCC2)CC1 | -4 | -6 | 6 | -1 | 2 | -2 | x | x
CCOC(=O)CCC(=O)Nc1ccc(S(=O)(=O)Nc2cc(OC)nc(OC)n2)cc1 | -10 | -8 | -3 | -1 | 10 | 6 | x | x
Cc1ccc2nc(-c3cccc(Br)c3)c(Cc3ccccc3)n2c1 | 4 | -3 | 114* | x | -10 | -10 | 0 | -1
CCOC(=O)c1oc2cccc(O)c2c1C | -2 | -3 | 5 | -6 | -4 | 1 | x | x
C=Cn1cc[n+](CC(=O)c2ccc(Br)cc2)c1 | 1 | 4 | -1 | 10 | -3 | 9 | x | x
CCCC(C)(C)C(=O)N1CCC1(C)C(=O)Nc1ccc2c(c1)OCCO2 (stereo not drawn) | -2 | 2 | -8 | x | -5 | -6 | x | x
CCOc1ccc(N(CC(=O)N2CCOCC2)S(=O)(=O)c2ccc(SC)cc2)cc1 | 3 | 1 | -4 | -3 | 12 | 4 | x | x
O=C(NC(=S)NNC(=O)c1cccs1)c1ccccc1 | 7 | 3 | 22* | -1 | 5 | 2 | 1 | 25*
O=C(O)c1ccccc1C(=O)c1ccc(N2CCCC2)c([N+](=O)[O-])c1 | -3 | -2 | 2 | 6 | -8 | 1 | x | x
O=c1nc2c(O)cccn2c2c1c(=O)[nH]c1ccccc12 | -2 | -2 | 54* | 17 | 3 | 0 | -11 | 13
O=C(CCl)NC(Cc1c[nH]c2ccc(OCc3ccccc3)cc12)C(=O)O (stereo not drawn) | -4 | 2 | 5 | 4 | 3 | 2 | x | x
